Measured values published in ChEMBL document CHEMBL4152323, “N-(1,3,4-oxadiazol-2-yl)benzamide analogs, bacteriostatic agents against methicillin- and vancomycin-resistant bacteria” (Eur J Med Chem, 2018).
≈ marks a conversion by molar mass, not a printed value. Calls of active or inactive are those of the source. The rule behind the calls is not given here.

Experiments:
Acinetobacter baumannii = assay: Bacteriostatic activity against Acinetobacter baumannii ATCC 19606 after 20 hrs by broth microdilution method; type: functional; details: ATCC 19606 = CIP 70.34 = JCM 6841
Summary of the method: (§1)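 MIC by broth microdilution across 128 to 1 μg/mL in 96-well plates, 37 °C for at least 20 h. MIC is the lowest concentration with no visible growth.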

Klebsiella pneumoniae = assay: Bacteriostatic activity against Klebsiella pneumoniae BAA 1706 after 20 hrs by broth microdilution method; type: functional; summary of the method: as §1
Pseudomonas aeruginosa = assay: Bacteriostatic activity against Pseudomonas aeruginosa ATCC 15442 after 20 hrs by broth microdilution method; type: functional; summary of the method: as §1
Staphylococcus aureus [1] = assay: Antibacterial activity against Staphylococcus aureus assessed as growth inhibition at 16 ug/ml after 24 hrs; type: functional, organism-based
Summary of the method: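 S. aureus grown in Mueller Hinton Broth to early exponential phase, then exposed to compound (16 μg/mL; DMSO stocks 10 mg/mL) or DMSO in duplicate, 37 °C for 24 h. OD600 read; percent normalized OD600 = (X − media blank)/(DMSO control − media blank) × 100.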

Staphylococcus aureus [2] = assay: Bacteriostatic activity against methicillin-resistant Staphylococcus aureus ATCC 33592 after 20 hrs by broth microdilution method; type: functional; details: ATCC 33592, 20 h
Summary of the method: (§2)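 Broth microdilution MIC over 128 to 1 μg/mL, run alongside methicillin, linezolid and vancomycin. MIC taken as the lowest concentration with no visible growth.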

Enterococcus faecalis [3] = assay: Bacteriostatic activity against vancomycin-resistant Enterococcus faecalis ATCC 51575 after 20 hrs by broth microdilution method; type: functional; details: ATCC 51575, 20 h; summary of the method: as §2
Enterococcus faecalis [4] = assay: Bacteriostatic activity against Enterococcus faecalis ATCC 29212 after 20 hrs by broth microdilution method; type: functional; details: ATCC 29212, 20 h; summary of the method: as §2
Staphylococcus aureus [5] = assay: Bacteriostatic activity against Staphylococcus aureus ATCC 25923 after 20 hrs by broth microdilution method; type: functional; details: ATCC 25923, 20 h; summary of the method: as §2
Listeria monocytogenes = assay: Bacteriostatic activity against Listeria monocytogenes ATCC 19115 after 20 hrs by broth microdilution method; type: functional; details: ATCC 19115, 20 h; summary of the method: as §1
Enterococcus faecium [6] = assay: Bactericidal activity against vancomycin-resistant Enterococcus faecium ATCC 700221 clinical isolate preincubated for 20 hrs followed by TSA plating and measured after 18 hrs; type: functional
Summary of the method: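 MBC: 4 μL from wells with no growth in the MIC plate (Brain Heart Infusion broth, 37 °C, at least 20 h) spotted onto Tryptic Soy Agar. Read after at least 18 h at 37 °C.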

Staphylococcus aureus [7] = assay: Bactericidal activity against methicillin-resistant Staphylococcus aureus USA700 NRS386 clinical isolate preincubated for 20 hrs followed by TSA plating and measured after 18 hrs; type: functional
Staphylococcus aureus [8] = assay: Bactericidal activity against methicillin-resistant Staphylococcus aureus USA400 NRS123 clinical isolate preincubated for 20 hrs followed by TSA plating and measured after 18 hrs; type: functional
Escherichia coli [9] = assay: Bacteriostatic activity against AcrAB-tolC deficient Escherichia coli JW5503-1 after 20 hrs by broth microdilution method; type: functional; details: JW5503-1, 20 h; summary of the method: as §1
Enterococcus faecium [10] = assay: Bacteriostatic activity against vancomycin-resistant Enterococcus faecium ATCC 700221 clinical isolate after 20 hrs by broth microdilution method; type: functional; details: ATCC 700221, 20 h
Summary of the method: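 Broth microdilution MIC over 128 to 1 μg/mL in Brain Heart Infusion broth, 37 °C for at least 20 h. MIC taken as the lowest concentration with no visible growth.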

Staphylococcus aureus [11] = assay: Bacteriostatic activity against vancomycin-intermediate Staphylococcus aureus NRS1 clinical isolate after 20 hrs by broth microdilution method; type: functional; details: NRS1, 20 h; summary of the method: as §2
Staphylococcus aureus [12] = assay: Bacteriostatic activity against methicillin-resistant Staphylococcus aureus NRS119 clinical isolate after 20 hrs by broth microdilution method; type: functional; details: NRS119, 20 h; summary of the method: as §2
Staphylococcus aureus [13] = assay: Bactericidal activity against vancomycin-intermediate Staphylococcus aureus NRS1 clinical isolate preincubated for 20 hrs followed by TSA plating and measured after 18 hrs; type: functional
Staphylococcus aureus [14] = assay: Bactericidal activity against methicillin-resistant Staphylococcus aureus USA300 NRS384 clinical isolate preincubated for 20 hrs followed by TSA plating and measured after 18 hrs; type: functional
Escherichia coli [15] = assay: Bacteriostatic activity against Escherichia coli BW25113 after 20 hrs by broth microdilution method; type: functional; details: BW25113, 20 h; summary of the method: as §1
Staphylococcus aureus [16] = assay: Bactericidal activity against methicillin-resistant Staphylococcus aureus NRS119 clinical isolate preincubated for 20 hrs followed by TSA plating and measured after 18 hrs; type: functional
Staphylococcus aureus [17] = assay: Bacteriostatic activity against methicillin-resistant Staphylococcus aureus USA700 NRS386 clinical isolate after 20 hrs by broth microdilution method; type: functional; details: USA700 NRS386, 20 h; summary of the method: as §2
Staphylococcus aureus [18] = assay: Bacteriostatic activity against methicillin-resistant Staphylococcus aureus USA300 NRS384 clinical isolate after 20 hrs by broth microdilution method; type: functional; details: USA300 NRS384, 20 h; summary of the method: as §2
Staphylococcus aureus [19] = assay: Bactericidal activity against methicillin-resistant Staphylococcus aureus USA500 NRS385 clinical isolate preincubated for 20 hrs followed by TSA plating and measured after 18 hrs; type: functional
Staphylococcus aureus [20] = assay: Bactericidal activity against methicillin-resistant Staphylococcus aureus USA800 NRS387 clinical isolate preincubated for 20 hrs followed by TSA plating and measured after 18 hrs; type: functional
Staphylococcus aureus [21] = assay: Bacteriostatic activity against methicillin-resistant Staphylococcus aureus USA800 NRS387 clinical isolate after 20 hrs by broth microdilution method; type: functional; details: USA800 NRS387, 20 h; summary of the method: as §2
Staphylococcus aureus [22] = assay: Bacteriostatic activity against methicillin-resistant Staphylococcus aureus USA500 NRS385 clinical isolate after 20 hrs by broth microdilution method; type: functional; details: USA500 NRS385, 20 h; summary of the method: as §2
Staphylococcus aureus [23] = assay: Bacteriostatic activity against methicillin-resistant Staphylococcus aureus USA400 NRS123 clinical isolate after 20 hrs by broth microdilution method; type: functional; details: USA400 NRS123, 20 h; summary of the method: as §2
Staphylococcus aureus [24] = assay: Bactericidal activity against vancomycin-resistant Staphylococcus aureus VRS12 clinical isolate preincubated for 20 hrs followed by TSA plating and measured after 18 hrs; type: functional
Staphylococcus aureus [25] = assay: Bacteriostatic activity against vancomycin-resistant Staphylococcus aureus VRS12 clinical isolate after 20 hrs by broth microdilution method; type: functional; details: VRS12, 20 h; summary of the method: as §2

## COLISTIN
Acinetobacter baumannii
  MIC: < 1 µg/mL
Klebsiella pneumoniae
  MIC: < 1 µg/mL
Pseudomonas aeruginosa
  MIC: < 1 µg/mL

## C[C@@H]1C[C@H](C)CN(S(=O)(=O)c2ccc(-c3nnc(-c4cccs4)o3)cc2)C1
Staphylococcus aureus [1]
  growth inhibition (GI): inactive

## O=C(Nc1nnc(-c2cccs2)o1)c1ccc(S(=O)(=O)N2CCCCC2)cc1
Staphylococcus aureus [2]
  MIC: 32 µg/mL (≈ 76.5 µM)
Staphylococcus aureus [1]
  growth inhibition (GI): Active
Enterococcus faecalis [3]
  MIC: 64 µg/mL (≈ 153 µM)
Enterococcus faecalis [4]
  MIC: 16 µg/mL (≈ 38.2 µM)
Staphylococcus aureus [5]
  MIC: 32 µg/mL (≈ 76.5 µM)
Listeria monocytogenes
  MIC: 32 µg/mL (≈ 76.5 µM)

## C[C@@H]1C[C@H](C)CN(S(=O)(=O)c2ccc(C(=O)Nc3nnc(-c4ccc(Br)cc4)o3)cc2)C1 (mixture of isomers)
Staphylococcus aureus [2]
  MIC: 4 µg/mL
Staphylococcus aureus [1]
  growth inhibition (GI): Active
Enterococcus faecalis [3]
  MIC: 4 µg/mL
Enterococcus faecalis [4]
  MIC: 4 µg/mL
Staphylococcus aureus [5]
  MIC: 2 µg/mL
Listeria monocytogenes
  MIC: 4 µg/mL

## C[C@@H]1C[C@H](C)CN(S(=O)(=O)c2ccc(C(=O)Nc3nnc(-c4ccc(Cl)cc4)o3)cc2)C1 (mixture of isomers)
Staphylococcus aureus [2]
  MIC: 1 µg/mL
Staphylococcus aureus [1]
  growth inhibition (GI): Active
Enterococcus faecalis [3]
  MIC: 2 µg/mL
Enterococcus faecalis [4]
  MIC: 4 µg/mL
Staphylococcus aureus [5]
  MIC: 2 µg/mL
Listeria monocytogenes
  MIC: 2 µg/mL

## C[C@@H]1CN(S(=O)(=O)c2ccc(C(=O)Nc3nnc(-c4cccs4)o3)cc2)C[C@H](C)O1
Staphylococcus aureus [1]
  growth inhibition (GI): inactive

## C[C@@H]1C[C@H](C)CN(S(=O)(=O)c2ccc(C(=O)Nc3nnc(-c4ccc([N+](=O)[O-])cc4)o3)cc2)C1 (mixture of isomers)
Staphylococcus aureus [2]
  MIC: 16 µg/mL
Staphylococcus aureus [1]
  growth inhibition (GI): Active
Enterococcus faecalis [3]
  MIC: 32 µg/mL
Enterococcus faecalis [4]
  MIC: 64 µg/mL
Staphylococcus aureus [5]
  MIC: 32 µg/mL
Listeria monocytogenes
  MIC: 32 µg/mL

## C[C@@H]1C[C@H](C)CN(S(=O)(=O)c2ccc(C(=O)Nc3nnc(-c4cccs4)[nH]3)cc2)C1
Staphylococcus aureus [1]
  growth inhibition (GI): inactive

## CN(C)S(=O)(=O)c1ccc(C(=O)Nc2nnc(-c3ccc(F)cc3)o2)cc1
Staphylococcus aureus [2]
  MIC: 16 µg/mL (≈ 41 µM)
Staphylococcus aureus [1]
  growth inhibition (GI): Active
Enterococcus faecalis [3]
  MIC: 32 µg/mL (≈ 82 µM)
Enterococcus faecalis [4]
  MIC: 32 µg/mL (≈ 82 µM)
Staphylococcus aureus [5]
  MIC: 16 µg/mL (≈ 41 µM)
Listeria monocytogenes
  MIC: 32 µg/mL (≈ 82 µM)

## CC(=O)NC[C@H]1CN(c2ccc(N3CCOCC3)c(F)c2)C(=O)O1 [LINEZOLID]
Enterococcus faecium [6]
  MBC: 64 µg/mL (≈ 190 µM)
Staphylococcus aureus [7]
  MBC: 128 µg/mL (≈ 379 µM)
Staphylococcus aureus [8]
  MBC: 64 µg/mL (≈ 190 µM)
Escherichia coli [9]
  MIC: 8 µg/mL (≈ 23.7 µM)
Enterococcus faecium [10]
  MIC: ≤ 1 µg/mL
Staphylococcus aureus [11]
  MIC: ≤ 1 µg/mL
Staphylococcus aureus [12]
  MIC: 32 µg/mL (≈ 94.9 µM)
Staphylococcus aureus [13]
  MBC: 1 µg/mL (≈ 2.96 µM)
Staphylococcus aureus [14]
  MBC: 64 µg/mL (≈ 190 µM)
Escherichia coli [15]
  MIC: > 128 µg/mL
Staphylococcus aureus [16]
  MBC: 32 µg/mL (≈ 94.9 µM)
Staphylococcus aureus [17]
  MIC: ≤ 1 µg/mL
Staphylococcus aureus [18]
  MIC: ≤ 1 µg/mL
Staphylococcus aureus [19]
  MBC: 2 µg/mL (≈ 5.93 µM)
Staphylococcus aureus [20]
  MBC: 128 µg/mL (≈ 379 µM)
Staphylococcus aureus [21]
  MIC: ≤ 1 µg/mL
Staphylococcus aureus [22]
  MIC: ≤ 1 µg/mL
Staphylococcus aureus [23]
  MIC: ≤ 1 µg/mL
Staphylococcus aureus [24]
  MBC: 32 µg/mL (≈ 94.9 µM)
Staphylococcus aureus [25]
  MIC: ≤ 1 µg/mL

## COc1cccc(OC)c1C(=O)N[C@@H]1C(=O)N2[C@@H]1SC(C)(C)[C@@H]2C(=O)O [METHICILLIN]
Staphylococcus aureus [2]
  MIC: > 128 µg/mL
Staphylococcus aureus [5]
  MIC: 2 µg/mL (≈ 5.26 µM)

## O=C(Nc1nnc(-c2ccc(Cl)cc2)o1)c1ccc(S(=O)(=O)N2CCCC2)cc1
Staphylococcus aureus [2]
  MIC: 8 µg/mL (≈ 18.5 µM)
Staphylococcus aureus [1]
  growth inhibition (GI): Active
Enterococcus faecalis [3]
  MIC: 16 µg/mL (≈ 37 µM)
Enterococcus faecalis [4]
  MIC: 16 µg/mL (≈ 37 µM)
Staphylococcus aureus [5]
  MIC: 16 µg/mL (≈ 37 µM)
Listeria monocytogenes
  MIC: 16 µg/mL (≈ 37 µM)

## C[C@@H]1C[C@H](C)CN(S(=O)(=O)c2ccc(C(=O)Nc3nnc(C4CCCO4)o3)cc2)C1 (stereo partly specified)
Staphylococcus aureus [1]
  growth inhibition (GI): inactive

## C[C@@H]1C[C@H](C)CN(S(=O)(=O)c2ccc(C(=O)Nc3nnc(-c4cccc(C#N)c4)o3)cc2)C1 (mixture of isomers)
Staphylococcus aureus [2]
  MIC: 8 µg/mL
Staphylococcus aureus [1]
  growth inhibition (GI): Active
Enterococcus faecalis [3]
  MIC: 16 µg/mL
Enterococcus faecalis [4]
  MIC: 32 µg/mL
Staphylococcus aureus [5]
  MIC: 16 µg/mL
Listeria monocytogenes
  MIC: 8 µg/mL
